Bioassay records (PubChem)
Hck-Nef inh: inhibitors of Nef-activated human Hck kinase, primary screen, biochemical, Z-Lyte FRET, 384-well, Hck-YEEI. Tyrosine-protein kinase HCK (Homo sapiens), P08631. Recombinant Hck-YEEI plus Nef, Z-Lyte FRET kinase assay. inhibition, % at 20 µM. 220,000 compounds, 0.68% hits. AID 463187, 2010;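 active means Hck-Nef kinase inhibition above about 50%, limit read from the data; inactive means inhibition below that limit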;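 further: 0% = DMSO with Hck plus Nef and 100% = Hck alone without Nef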
RanGTP-Imp inh: inhibitors of RanGTP-importin-beta interaction, primary screen, biochemical, FRET, CFP-Ran, YFP-importin-beta, homogeneous | Ran GTPase (GTP-bound) - importin-beta complex | cell-free CFP-Ran/YFP-importin-beta FRET ratio | inhibition, % (concentration not given with the values) | 300,000 compounds, 1.1% hits | AID 2216, 2009;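 active means more than half of the replicate wells show a fall in the fluorescence ratio signal beyond about 16%, limit read from the data, passing the limit was not always enough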;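 further: 0% = DMSO wells and 100% = Ran loaded with GDP instead of GTP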
Tb hexokinase: Trypanosoma brucei hexokinase 1 inhibitors, primary screen, biochemical, G6PDH-coupled NADH absorbance, MLSCN library; 220,000 compounds, 0.11% hits; AID 1430, 2008; recombinant TbHK1, G6PDH-coupled NADH A340; hexokinase 1 [Trypanosoma brucei]; inhibition, % at 10 µM;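 active means inhibition of 50% or more in the single-dose primary screen; inactive means inhibition below 50%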
Runt-CBFb FRET: inhibitors of RUNX1 Runt–CBFb binding, primary screen, biochemical, FRET, Cerulean-Runt, Venus-CBFb, uHTS; Runt-related transcription factor 1 (Homo sapiens) + Core-binding factor subunit beta …; Cerulean-Runt/Venus-CBFb FRET ratio 530/480, 1 h; inhibition, % at 20 µM; 220,000 compounds, 0.46% hits;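 active means inhibition over about 50% at 20 µM in the single-dose screen, limit read from the data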;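 further: 0% = DMSO wells and 100% = excess unlabeled CBFb competitor control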
Target sequence (Q01196 whole entry, looked up): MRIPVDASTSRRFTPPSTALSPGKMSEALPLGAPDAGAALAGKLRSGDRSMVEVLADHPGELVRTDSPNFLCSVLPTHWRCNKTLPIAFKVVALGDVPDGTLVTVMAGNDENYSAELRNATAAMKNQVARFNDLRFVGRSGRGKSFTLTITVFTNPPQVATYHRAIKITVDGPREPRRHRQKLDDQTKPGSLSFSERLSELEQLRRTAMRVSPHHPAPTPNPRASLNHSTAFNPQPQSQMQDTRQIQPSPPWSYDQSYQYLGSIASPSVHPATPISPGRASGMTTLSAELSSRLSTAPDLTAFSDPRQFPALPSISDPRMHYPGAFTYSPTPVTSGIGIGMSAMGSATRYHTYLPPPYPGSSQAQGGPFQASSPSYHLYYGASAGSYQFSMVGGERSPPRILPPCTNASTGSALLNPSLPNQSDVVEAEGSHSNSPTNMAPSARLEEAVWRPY
Target sequence (Q13951 whole entry, looked up): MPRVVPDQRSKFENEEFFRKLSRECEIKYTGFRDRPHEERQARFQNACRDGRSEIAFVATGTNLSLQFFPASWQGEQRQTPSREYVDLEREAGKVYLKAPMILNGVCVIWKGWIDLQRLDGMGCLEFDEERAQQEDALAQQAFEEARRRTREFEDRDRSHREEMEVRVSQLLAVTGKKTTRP
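Assay system: Cerulean-tagged RUNX1 Runt domain (FRET donor) fusion protein / Amount: 100 nM each of Venus-CBFb and Cerulean-Runt domain / Medium: Tris buffer pH 7.5 with salts and BSA / Also added: Venus-CBFb 100 nM / Schedule: 1 h complex formation plus 1 h compound treatment, room temperature / Signal: FRET fluorescence / Read-out: loss of energy transfer signal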
Runt-SMMHC FRET: inhibitors of RUNX1 Runt–CBFb-SMMHC binding, primary screen, biochemical, FRET, Cerulean-Runt, Venus-CBFb-SMMHC, uHTS | Runt-related transcription factor 1 (Homo sapiens) + Core-binding factor subunit beta … | Cerulean-Runt/Venus-CBFb-SMMHC FRET ratio 530/480, 1 h | inhibition, % at 20 µM | 220,000 compounds, 0.74% hits | AID 1434, 2008;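 active means mean inhibition across duplicate retests at 20 µM reaching about 50%, limit read from the data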;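 further: 0% = DMSO wells and 100% = wells with excess untagged CBFb-SMMHC; inhibitors lower the FRET ratio by blocking Runt binding to CBFb-SMMHC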
Starred values were filed as active, the others as inactive; u = inconclusive; x = no result shown. Rows were chosen to be rich in hits. Some 1.9% of all compounds tested hit in one or more screens of this group.

SMILES	Hck-Nef inh	RanGTP-Imp inh	Tb hexokinase	Runt-CBFb FRET	Runt-SMMHC FRET
Cc1onc(-c2ccccc2)c1NC(=O)N(Cc1ccccc1)C(C)C	5	-3	9	0	-1
S=c1[nH]nc(-c2cccnc2)n1/N=C/C=C/c1ccccc1	0	1	-13	9	12
COc1cc(C2C(C#N)=C(N)Oc3cc(N)ccc32)cc(OC)c1OC (stereo not drawn)	4	x	-4	35	81*
N=c1c(C(=O)NCc2ccco2)cc2c(=O)n3ccccc3nc2n1CCc1ccccc1	1	130*	-17	12	38
CCc1c(C)c2ccc(OCC(=O)OC)cc2oc1=O	1	-4	-9	-1	-4
CCC(C)(C)NC(=O)Cn1c(-c2ccc(C)cc2)noc1=O	24	4	-6	2	-1
CC(=O)N(C)/C=C1\Sc2ccccc2C1=O	3	u	-2	30	76*
Cc1ccc(S(=O)(=O)c2c(N)n(NC(=O)c3ccco3)c3nc4ccccc4nc23)cc1	5	x	2	2	11
CCN(CC)S(=O)(=O)c1cc(NC(=O)Cn2ncc(Cl)c(Cl)c2=O)ccc1C	74*	-2	16	-2	-13
O=C(NCCCO)c1ccc2nc(-c3ccco3)c(-c3ccco3)nc2c1	30	x	-4	8	-27
O=S(=O)(O)c1cc(O)c2c(O)c(N=Nc3cc(Cl)ccc3O)c(S(=O)(=O)O)cc2c1	x	57*	x	x	x
Cc1ccc(OCCC(=O)Nc2ccc(S(=O)(=O)Nc3cc(C)nc(C)n3)cc2)cc1	x	20*	x	x	x
CCOc1ccc(CN2CCNC(=O)C2CC(=O)NCc2csc(C(C)C)n2)cc1 (stereo not drawn)	x	-2	x	x	x
CCOCCCn1c(SCC(=O)NC(C)(C)C)nc2ccccc2c1=O	1	-3	3	2	11
COc1ccc2cc(C(c3nnnn3C(C)(C)C)N3CCc4ccccc4C3)c(=O)[nH]c2c1 (stereo not drawn)	7	x	-28	-18	-34
COc1cc(Cn2c(N)c(C#N)c3nc4ccccc4nc32)cc(OC)c1	3	38*	11	72*	113*
N=c1c(C(=O)NC2CCCC2)cc2c(=O)n3ccccc3nc2n1Cc1ccccc1	x	177*	x	x	x
c1ccc(-n2cnc3cc(NCc4cccs4)ccc32)cc1	2	u	3	-1	2
CCn1ncc(Br)c1C(=O)Nc1ccc(C(C)C)cc1	x	1	x	x	x
COc1cc([N+](=O)[O-])cc(/C=N/NC(=O)C(C)Nc2cccc(C)c2)c1O (stereo not drawn)	43	u	-10	-7	-8
Cc1cc(C)cc(S(=O)(=O)c2cn(C)c3cc(N4CCN(C)CC4)c(F)cc3c2=O)c1	x	-2	x	x	x
CC(=O)c1ccc(C(=O)Nc2sc3c(c2C(N)=O)CCN(Cc2ccccc2)C3)cc1	x	55*	x	x	x
COC(=O)C1=CN(C(C)C)C=C(C(=O)OC)C1c1cccc(OC)c1	61*	66*	0	72*	-16
Cc1cc(C)n(-c2nc3c(c(=O)n(C)c(=O)n3C)n2CC(O)COc2ccccc2C)n1 (stereo not drawn)	8	x	0	x	x
Nc1ccc2c(C(F)(F)F)cc(=O)oc2c1	0	57*	-19	18	61*
SMILES	Hck-Nef inh	RanGTP-Imp inh	Tb hexokinase	Runt-CBFb FRET	Runt-SMMHC FRET
CCOc1ccc(NC(=O)CSc2nnc(CNC(=O)c3ccco3)o2)cc1	24	6	-5	0	2
S=c1[nH]nc(Nc2cccc3ccccc23)s1	-55	-3	-25	30	7
Cc1cccc(C(=O)NC2CCN(CC(=O)NCc3ccccc3F)CC2)c1	x	0	x	x	x
COc1ccccc1Nc1nc2ccc(C)cc2n2cnnc12	x	3	x	x	x
CNC(C)C#Cc1ccc2sc3cccc(OC)c3c(=O)c2c1 (stereo not drawn)	x	38*	x	x	x
COc1ccc(N(CC(=O)NCc2ccc(C)cc2)S(=O)(=O)c2c(C)noc2C)cc1	x	3	x	x	x
CN1C=CC2=C(C#N)C(N)C(C#N)(C#N)[C@H](c3ccccc3)[C@H]2C1 (stereo partly drawn)	7	64*	0	66*	79*
O=C1CC(N2CCN(c3ccccc3)CC2)C(=O)N1c1ccc(Cl)cc1 (stereo not drawn)	x	3	x	x	x
CC1(C)CC(NNCCC#N)=CC(=[N+]2CCCC2)C1	-7	19*	-7	3	2
